RGS4 block: inhibitors of human RGS4; P49798; AID 463165; actives 0.45% (n = 310,000); B-score at 10 µM; HEK293 M3R/RGS4 inducible, Fluo-4 calcium flux; active compounds read high; triggered by carbachol at its EC20;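 active means B-score, a plate-corrected calcium signal, over three deviations above library mean, with baseline fluorescence within five deviations of library mean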;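 further: RGS4 expression induced by doxycycline in cells with stable M3 receptor; B-score is computed from the integrated fluorescence ratio over baseline after carbachol; higher B-score means a larger calcium signal and so more RGS4 inhibition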
Target sequence (P49798 whole entry, looked up): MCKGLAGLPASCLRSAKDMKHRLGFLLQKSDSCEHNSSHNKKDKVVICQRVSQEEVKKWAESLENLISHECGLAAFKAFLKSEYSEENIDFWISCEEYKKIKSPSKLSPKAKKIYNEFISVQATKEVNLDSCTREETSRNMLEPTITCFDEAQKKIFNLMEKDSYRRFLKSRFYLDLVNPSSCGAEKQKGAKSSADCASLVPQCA
Hep lipid drop: modulators of hepatic lipid droplet formation. AML12 mouse hepatocytes, oleate lipid droplets, BODIPY imaging. inhibition, % at 6.5 µM. actives 0.4% (n = 240,000). AID 1656;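 active means lipid droplet intensity inhibited by at least 50%, with more than 500 cells counted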
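Test system: AML12 mouse liver cells; schedule: overnight exposure; technique: high-content imaging of BODIPY-stained droplets and DAPI nuclei; read-out: % inhibition of corrected integrated BODIPY droplet signal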
MrgX1 antagonist: human MrgX1 receptor antagonism, primary screen. actives 1.3% (n = 310,000). B-score at 10 µM. Q96LB2. MRGX1-HEK293 calcium flux, Fluo-4, BAM8-22 antagonism; active compounds read low. AID 588676;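 active means calcium-response B-score plate-corrected more than 3 library SD below zero, starting fluorescence within 5 deviations, no agonist response on first addition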;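 further: peak minus trough fluorescence over baseline after final BAM8-22 challenge near maximal dose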
Target sequence (Q96LB2 whole entry, looked up): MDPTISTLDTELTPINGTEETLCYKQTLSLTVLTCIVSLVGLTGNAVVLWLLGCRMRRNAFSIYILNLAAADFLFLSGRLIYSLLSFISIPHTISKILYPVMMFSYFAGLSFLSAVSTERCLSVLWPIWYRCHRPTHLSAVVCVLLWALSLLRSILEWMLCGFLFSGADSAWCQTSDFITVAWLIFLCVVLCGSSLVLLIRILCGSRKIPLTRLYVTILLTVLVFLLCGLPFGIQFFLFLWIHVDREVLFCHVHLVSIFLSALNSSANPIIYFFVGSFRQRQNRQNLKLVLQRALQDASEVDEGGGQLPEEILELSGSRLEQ
MrgX1 PAM: human MrgX1 positive allosteric modulation, primary screen | Q96LB2 | MrgX1-HEK293, Fluo-4 calcium flux, FDSS; active compounds read high | B-score at 10 µM | actives 0.63% (n = 310,000) | AID 588675;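 active means plate-corrected calcium response at least 3 library SD above typical, normal starting fluorescence, not activating the receptor alone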;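 further: compound read alongside a low EC10 to EC30 dose of BAM8-22 agonist; peak minus trough fluorescence over baseline measured at the second addition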
MrgX1 ag: agonists of human MrgX1 receptor | Q96LB2 | MrgX1-HEK293 cells, Fluo-4 calcium fluorescence, agonist mode; active compounds read high | B-score at 10 µM | actives 0.44% (n = 310,000);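 active means calcium response B-score plate-corrected fluorescence ratio at least 3 library SD, with starting fluorescence B-score inside 5 SD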
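Material: MrgX1-expressing HEK293 cells; input: 15,000 cells per well; doses: test compound given as first of three sequential additions; schedule: overnight plating before 1 h dye loading; technique: Fluo-4 NW calcium-flux fluorescence, kinetic read; evaluation: baseline-normalised fluorescence change ratio, B-scored; control set: plate-wise positive and negative controls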
RGS4 pot: potentiators or activators of RGS4. HEK293 M3R/inducible RGS4, carbachol calcium flux Fluo4; active compounds read low. actives 0.92% (n = 310,000). B-score at 10 µM;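 active means B-score of the integrated calcium signal more than 4 SD below the library mean, with starting fluorescence not abnormally high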;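 further: negative B-score means reduced calcium response which marks RGS4 activation or potentiation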
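System: HEK293 FlpIn-TREx cells, stable M3R, doxycycline-inducible RGS4. Timing: overnight RGS4 induction, 30 min dye load 37 °C, 20 min compound RT. Also added: carbachol, ECmax concentration. Measured by: Fluo4 fluorescence kinetic imaging of calcium. Evaluation: integrated calcium ratio converted to B score.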
RGS4 inh valid: RGS4 inhibitor validation | shares compounds with RGS4 block | HEK293 M3R/RGS4, carbachol calcium Fluo-4 fluorescence; carbachol added at its EC20; 0 = buffer wells, 100 = carbachol control | calcium response, % at 10 µM | actives 65% (n = 1,700);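 active means duplicate-averaged calcium response above the buffer-only control mean plus 5 SD of those controls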;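 further: integrated fluorescence ratio F max minus min over baseline F0; higher response in RGS4-induced cells means RGS4 inhibition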
RGS4 uninduced: checks RGS4 inhibitor effects in non-induced HEK293 M3R cells. shares compounds with RGS4 block. carbachol calcium Fluo-4; submaximal (EC20) carbachol stimulus; buffer wells 0%, carbachol control wells 100%. activity (percent), % at 10 µM. actives 20% (n = 1,900); call rule not given here;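 further: RGS4 induction absent so cells express M3R without RGS4; higher means more calcium signal and flags a non-specific hit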
RGS4 inh ctr2: signal in non-induced cells without carbachol, RGS4 inhibitor counter-screen; HEK293 M3R/RGS4 non-induced, Fluo-4 calcium, no carbachol; normalised: buffer wells 0%, carbachol wells 100%; calcium response (agonist-mode artifact), % at 10 µM; actives 22% (n = 1,900); shares compounds with RGS4 block; AID 493001;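 active means duplicate-averaged calcium rise in uninduced cells above buffer wells' mean plus 5 SD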
Starred values were filed as active, the others as inactive; i = inactive; . = no result given. Rows were chosen to be rich in hits. Some 3.8% of all compounds tested hit in one or more screens of this group.

SMILES	RGS4 block	Hep lipid drop	MrgX1 antagonist	MrgX1 PAM	MrgX1 ag	RGS4 pot	RGS4 uninduced	RGS4 inh ctr2	others
Cc1ccc(-n2[nH]c(C)c(C=Nc3ccc(S(=O)(=O)Nc4nccs4)cc3)c2=O)cc1C	i	-21.4	i	i	i	i	i	i
CC/C(CC(C)(C)c1ccccc1)=N\O	i	-13.7	i	i	i	i	.	.
COc1ccc(CNC(=O)CN2C(=O)CSc3ccc(S(=O)(=O)N4CCOCC4)cc32)c(OC)c1	i	-19.5	i	i	i	i	.	.
Cc1ccc(-c2nc(NCc3cccnc3)c3ccccc3n2)cc1	i	-7.7	i	i	i	i	i	i	RGS4 inh valid=i
COc1ccc(S(=O)(=O)N2CCCOC2CNC(=O)C(=O)NC2CCCC2)cc1 (stereo not drawn)	i	-0.1	i	i	i	i	i	i	RGS4 inh valid=i
CCOC(=O)c1ccc(OC)c(OC)c1Cl	i	26.4	i	i	i	i	.	.
CN(Cc1cnn(C)c1)S(=O)(=O)c1cccc([N+](=O)[O-])c1	i	8.6	i	i	i	i	.	.
COc1cccc(CC2(CO)CCCN(Cc3cc(F)ccc3-n3cccn3)C2)c1 (stereo not drawn)	i	0.7	i	i	i	i	.	.
COc1ccc(CNC(=O)CCNS(=O)(=O)c2ccc(C)cc2)cc1	i	0.5	i	i	i	i	i	i	RGS4 inh valid=i
CCOC(=O)Cn1cc(/C=C/[N+](=O)[O-])c2ccccc21	17.1*	4.1	i	i	33.2*	i	61.0%*	14.5%*	RGS4 inh valid=56.0%*
O=C(CCSc1ccccc1)N1CCN(c2ccccc2)CC1	i	-14.8	i	i	i	i	.	.
OC(c1cc(-c2ccc(Cl)cc2)nc2ccccc12)C1CCCCN1 (stereo not drawn)	i	6.8	i	i	i	i	.	.
CCC(C)Oc1ccc(/C=C/c2[nH]c(=O)[nH]c(=O)c2[N+](=O)[O-])cc1OC (stereo not drawn)	5.56*	5.5	i	i	i	i	i	76.5%*	RGS4 inh valid=10.0%*
O=C(N/N=C/C(Cl)=C/c1ccccc1)c1ccccc1F	i	-11.9	i	i	i	i	.	.
N#C/C(=C/c1ccc(O)c(O)c1)C(=O)NCc1ccc(Cl)cc1	7.59*	1.9	i	13.1*	i	i	i	i	RGS4 inh valid=i
COc1ccc(-c2cc(-c3nnc(-c4ccncc4)o3)c3ccccc3n2)cc1	i	9.2	i	i	i	i	.	.
O=C(Nc1nc(-c2cccs2)c(-c2ccccc2)s1)c1ccco1	13.9*	.	i	i	i	i	52.0%*	i	RGS4 inh valid=43.0%*
O=C(c1ccc(Cl)cc1[N+](=O)[O-])N(Cc1ccccc1)Cc1ccccc1	i	-19.0	i	i	i	i	.	.
O=C(/C=C/c1cccc(Br)c1)NCc1ccncc1	i	-3.3	i	i	i	i	.	.
Fc1ccc(-c2[nH]ncc2CN2CCN(c3ccc(F)cc3)CC2)cc1	6.89*	3.5	i	i	i	i	49.5%*	i	RGS4 inh valid=22.0%*
Cc1ccc(N2C(=O)C3C4C=CC(CC4)C3C2=O)c([N+](=O)[O-])c1 (stereo not drawn)	i	.	i	i	i	i	.	.
COc1cccc(NC(=O)Nc2nc(SC)ns2)c1	i	-30.1	i	i	i	i	.	.
CCNC(=O)COC(=O)/C=C/c1ccccc1[N+](=O)[O-]	i	10.9	i	i	i	i	.	.
Cc1cc(-n2c(C)cc(C(=O)CN3C(=O)NC4(CCCC4)C3=O)c2C)no1	i	22.3	i	i	i	i	.	.
CCOc1ccc(-c2nnc(SCC(=O)Nc3ccc4c(c3)c3ccccc3n4CC)n2N)cc1	i	.	i	i	i	i	i	i	RGS4 inh valid=i
SMILES	RGS4 block	Hep lipid drop	MrgX1 antagonist	MrgX1 PAM	MrgX1 ag	RGS4 pot	RGS4 uninduced	RGS4 inh ctr2	others
CCCCC1=CC2=C(c3ccco3)C(=O)C(C)(OC(=O)c3ccc(OC)cc3)C(=O)C2=CN1CCCCO (stereo not drawn)	i	.	i	i	i	i	i	i	RGS4 inh valid=i
NC(=O)CC(NC(=O)c1cccc(Br)c1)c1ccc(NC2CCN(Cc3ccccc3)CC2)c([N+](=O)[O-])c1 (stereo not drawn)	i	-2.3	i	i	i	i	.	.
O=C(/C=C/c1ccncc1)c1ccc2c(c1)OCCO2	7.46*	0.2	i	i	i	i	i	i	RGS4 inh valid=32.5%*
c1ccc(CCCN2CCOCC2)cc1	i	1.8	i	i	i	i	.	.
O=C(/C=C/c1ccc(Br)o1)Nc1nnc(C2CC2)s1	i	-3.5	i	i	i	i	.	.
COc1ccc(N2CCN(C(=O)CSc3nnc4n3C(C)(C)Cc3ccccc3-4)CC2)cc1	i	-15.9	i	i	i	i	.	.
COc1ccc(-n2c(COc3ccc(C)cc3)n[nH]c2=S)cc1	i	-7.4	i	i	i	i	.	.
O=C(c1ccc2c(c1)OCO2)N(Cc1ccco1)C1(C(=O)NC2CCCCC2)CCCCC1	i	-11.8	i	i	i	i	.	.
NCCS(=O)(=O)O	i	.	i	i	i	i	.	.
OC(CNCC(c1ccc(Cl)cc1Cl)c1c[nH]c2ccccc12)c1ccccc1 (stereo not drawn)	4.91*	31.1	i	i	i	i	i	14.0%*	RGS4 inh valid=17.0%*
CCOC(=O)/C(C#N)=C/c1cn(CCC(=O)O)nc1-c1ccc(OC)cc1	i	14.3	i	i	i	i	.	.
COc1ccc(OC)c(C(C[N+](=O)[O-])c2c(C)cc3ccccn23)c1 (stereo not drawn)	i	14.4	i	i	i	i	i	i	RGS4 inh valid=i
Cc1ccc(N(CN2CCCC2=O)C(=O)c2ccc(OC(C)C)cc2)cc1	i	1.5	i	i	i	i	.	.

Assay outcomes as filed in PubChem BioAssay.
